Structures are written as SMILES. In brackets after ≈: the same amount, converted by molar mass.

Common to all, as to type: functional
Experiment [1] relates to Klebsiella pneumoniae. Briefly: Ratio of compound MIC90 to gentamicin MIC90 for Klebsiella pneumoniae.
The next experiment deals with Cryptococcus neoformans. Briefly: Antimicrobial activity against Cryptococcus neoformans by broth microdilution method. Summed up: (§1)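 Fungal panel of Candida albicans, Candida parapsilosis, Aspergillus niger and Cryptococcus neoformans, tested in vitro by standard NCCLS broth microdilution. The yeast susceptibility reference cited is M27-A.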
(Dilution methods test growth across graded concentrations, often in twofold steps.)

The next experiment concerns Staphylococcus aureus. Briefly: Antibacterial activity against Staphylococcus aureus by broth microdilution method. Summed up: (§2)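 In vitro broth microdilution following the NCCLS standard for bacteria (M7-A5). The test panel was Bacillus subtilis, Staphylococcus aureus, Klebsiella pneumoniae and Pseudomonas aeruginosa.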
In another experiment the test system is Bacillus subtilis. Briefly: Antibacterial activity against Bacillus subtilis by broth microdilution method. Summed up: as §2
The next experiment relates to Aspergillus niger. Briefly: Antifungal activity against Aspergillus niger by broth microdilution method. The method, boiled down: as §1
The subject of experiment [2] is Pseudomonas aeruginosa. The experiment can be described thus: Antibacterial activity against Pseudomonas aeruginosa by broth microdilution method. Summed up:
as §2

The next experiment relates to Candida albicans. The experiment can be described thus: Antifungal activity against Candida albicans by broth microdilution method. The method, boiled down: as §1
Experiment [3] deals with Klebsiella pneumoniae. The experiment can be described thus: Antibacterial activity against Klebsiella pneumoniae by broth microdilution method. The method, boiled down:
as §2

The test system of the next experiment is Candida parapsilosis. The experiment can be described thus: Antifungal activity against Candida parapsilosis by broth microdilution method. To be noted: Lodderomyces parapsilosis. Summed up: as §1
In experiment [4] the test system is Pseudomonas aeruginosa. The experiment can be described thus: Ratio of gentamicin MIC90 to compound MIC90 for Pseudomonas aeruginosa.

Take `CON=C1C2C(c3ccccc3OC)NC(c3ccccc3OC)C1C(c1ccccc1OC)NC2c1ccccc1OC` (stereo unspecified): the Ratio in the experiment on Klebsiella pneumoniae [1] turned out to be 4. Also, the MIC90 is 8 µg/mL (≈ 13.5 µM) against Cryptococcus neoformans; above 128 µg/mL with Staphylococcus aureus; 64 µg/mL (≈ 108 µM) in the experiment on Bacillus subtilis; 4 µg/mL (≈ 6.74 µM) in the experiment with Aspergillus niger; 16 µg/mL (≈ 26.9 µM) in the experiment with Pseudomonas aeruginosa [2]; 64 µg/mL (≈ 108 µM) against Candida albicans. The MIC90 came out at 8 µg/mL (≈ 13.5 µM) with Klebsiella pneumoniae [3] and 32 µg/mL (≈ 53.9 µM) in the experiment with Candida parapsilosis.

In the case of `CON=C1C2C(c3ccccc3C)NC(c3ccccc3C)C1C(c1ccccc1C)NC2c1ccccc1C` (stereo unspecified), the Ratio in the experiment on Klebsiella pneumoniae [1] amounted to 8. Also, the MIC90 in the experiment on Cryptococcus neoformans is above 128 µg/mL; against Staphylococcus aureus, above 128 µg/mL; against Bacillus subtilis it was above 128 µg/mL; against Aspergillus niger, 64 µg/mL (≈ 121 µM); against Pseudomonas aeruginosa [2] it was 16 µg/mL (≈ 30.2 µM); in the experiment with Candida albicans it was 64 µg/mL (≈ 121 µM). Further, the MIC90 against Klebsiella pneumoniae [3] was determined as 16 µg/mL (≈ 30.2 µM); in the experiment on Candida parapsilosis it was 8 µg/mL (≈ 15.1 µM).

Take `CON=C1C2C(c3ccc(C)cc3)NC(c3ccc(C)cc3)C1C(c1ccc(C)cc1)NC2c1ccc(C)cc1` (stereo unspecified): the Ratio in the experiment on Klebsiella pneumoniae [1] and with Pseudomonas aeruginosa [4] was 4 in each case. The MIC90 in the experiment with Cryptococcus neoformans is above 128 µg/mL; in the experiment with Staphylococcus aureus, above 128 µg/mL; with Bacillus subtilis, 64 µg/mL (≈ 121 µM); with Aspergillus niger, 64 µg/mL (≈ 121 µM); with Pseudomonas aeruginosa [2] it was 4 µg/mL (≈ 7.55 µM); with Candida albicans, 64 µg/mL (≈ 121 µM). Besides, the MIC90 against Klebsiella pneumoniae [3] is 8 µg/mL (≈ 15.1 µM); against Candida parapsilosis it was 2 µg/mL (≈ 3.78 µM).

Take `CON=C1C2C(c3ccc(SC)cc3)NC(c3ccc(SC)cc3)C1C(c1ccc(SC)cc1)NC2c1ccc(SC)cc1` (stereo unspecified): the Ratio in the experiment with Klebsiella pneumoniae [1] and with Pseudomonas aeruginosa [4] was 4 in each case. Further, the MIC90 was 8 µg/mL (≈ 12.2 µM) with Cryptococcus neoformans; above 128 µg/mL with Staphylococcus aureus; 64 µg/mL (≈ 97.3 µM) against Bacillus subtilis; 4 µg/mL (≈ 6.08 µM) with Aspergillus niger; 4 µg/mL (≈ 6.08 µM) in the experiment on Pseudomonas aeruginosa [2]; 32 µg/mL (≈ 48.6 µM) against Candida albicans. Moreover, the MIC90 with Klebsiella pneumoniae [3] came out at 8 µg/mL (≈ 12.2 µM); against Candida parapsilosis it was 16 µg/mL (≈ 24.3 µM).

Turning to `CON=C1C2C(c3ccccc3)NC(c3ccccc3)C1C(c1ccccc1)NC2c1ccccc1` (stereo unspecified), the MIC90 is above 128 µg/mL against Cryptococcus neoformans; above 128 µg/mL in the experiment on Staphylococcus aureus; above 128 µg/mL against Bacillus subtilis; above 128 µg/mL against Aspergillus niger; 128 µg/mL (≈ 270 µM) in the experiment on Pseudomonas aeruginosa [2]; 128 µg/mL (≈ 270 µM) against Candida albicans. Further, the MIC90 against Klebsiella pneumoniae [3] and in the experiment with Candida parapsilosis was above 128 µg/mL each time.

Consider `CON=C1C2C(c3cccc(F)c3)NC(c3cccc(F)c3)C1C(c1cccc(F)c1)NC2c1cccc(F)c1` (stereo unspecified), for which the MIC90 was above 128 µg/mL against Cryptococcus neoformans; above 128 µg/mL against Staphylococcus aureus; above 128 µg/mL against Bacillus subtilis; 16 µg/mL (≈ 29.3 µM) in the experiment on Aspergillus niger; 16 µg/mL (≈ 29.3 µM) in the experiment on Pseudomonas aeruginosa [2]; 32 µg/mL (≈ 58.7 µM) in the experiment with Candida albicans. Besides, the MIC90 in the experiment with Klebsiella pneumoniae [3] was 64 µg/mL (≈ 117 µM); in the experiment on Candida parapsilosis it was above 128 µg/mL.

With `CCCOc1ccc(C2NC(c3ccc(OCCC)cc3)C3C(=NOC)C2C(c2ccc(OCCC)cc2)NC3c2ccc(OCCC)cc2)cc1` (stereo unspecified), the Ratio with Klebsiella pneumoniae [1] was determined as 8. Moreover, the MIC90 against Cryptococcus neoformans is 32 µg/mL (≈ 45.3 µM); against Staphylococcus aureus it was above 128 µg/mL; in the experiment on Bacillus subtilis, above 128 µg/mL; against Aspergillus niger it was 16 µg/mL (≈ 22.7 µM); against Pseudomonas aeruginosa [2], 64 µg/mL (≈ 90.7 µM); with Candida albicans, above 128 µg/mL. Further, the MIC90 against Klebsiella pneumoniae [3] was 16 µg/mL (≈ 22.7 µM); in the experiment on Candida parapsilosis, above 128 µg/mL.

On to `ON=C1C2C(c3ccc(Cl)cc3)NC(c3ccc(Cl)cc3)C1C(c1ccc(Cl)cc1)NC2c1ccc(Cl)cc1` (stereo unspecified), for which the MIC90 against Cryptococcus neoformans is above 128 µg/mL; with Staphylococcus aureus, 64 µg/mL (≈ 107 µM); with Bacillus subtilis it was above 128 µg/mL; with Aspergillus niger, 64 µg/mL (≈ 107 µM); in the experiment with Pseudomonas aeruginosa [2], 32 µg/mL (≈ 53.6 µM); in the experiment on Candida albicans it was 8 µg/mL (≈ 13.4 µM). Further, the MIC90 in the experiment with Klebsiella pneumoniae [3] was 16 µg/mL (≈ 26.8 µM); against Candida parapsilosis, 128 µg/mL (≈ 214 µM).

Consider `CCc1ccc(C2NC(c3ccc(CC)cc3)C3C(=NOC)C2C(c2ccc(CC)cc2)NC3c2ccc(CC)cc2)cc1` (stereo unspecified), for which the MIC90 against Cryptococcus neoformans was above 128 µg/mL; in the experiment with Staphylococcus aureus it was above 128 µg/mL; in the experiment on Bacillus subtilis it was above 128 µg/mL; in the experiment on Aspergillus niger, above 128 µg/mL; in the experiment on Pseudomonas aeruginosa [2], 32 µg/mL (≈ 54.6 µM); in the experiment with Candida albicans, 128 µg/mL (≈ 218 µM). For the same molecule, the values for the MIC90 against Klebsiella pneumoniae [3] and with Candida parapsilosis were 64 µg/mL (≈ 109 µM) and 32 µg/mL (≈ 54.6 µM), respectively.

Turning to `CCc1ccc(C2NC(c3ccc(CC)cc3)C3C(=NO)C2C(c2ccc(CC)cc2)NC3c2ccc(CC)cc2)cc1` (stereo unspecified), the MIC90 was above 128 µg/mL in the experiment with Cryptococcus neoformans; above 128 µg/mL with Staphylococcus aureus; above 128 µg/mL with Bacillus subtilis; above 128 µg/mL against Aspergillus niger; 32 µg/mL (≈ 56 µM) against Pseudomonas aeruginosa [2]; above 128 µg/mL in the experiment with Candida albicans. For the same molecule, the MIC90 in the experiment with Klebsiella pneumoniae [3] is above 128 µg/mL; with Candida parapsilosis, 64 µg/mL (≈ 112 µM).

As to `ON=C1C2C(c3ccccc3)NC(c3ccccc3)C1C(c1ccccc1)NC2c1ccccc1` (stereo unspecified), the MIC90 in the experiment with Cryptococcus neoformans, in the experiment with Staphylococcus aureus, with Bacillus subtilis, in the experiment with Aspergillus niger, in the experiment on Pseudomonas aeruginosa [2] and in the experiment on Candida albicans was above 128 µg/mL throughout. The MIC90 in the experiment on Klebsiella pneumoniae [3] and in the experiment on Candida parapsilosis was above 128 µg/mL in each case.

In the case of `COc1ccccc1C1NC(c2ccccc2OC)C2C(=NO)C1C(c1ccccc1OC)NC2c1ccccc1OC` (stereo unspecified), the MIC90 was 32 µg/mL (≈ 55.2 µM) in the experiment on Cryptococcus neoformans; above 128 µg/mL in the experiment with Staphylococcus aureus; above 128 µg/mL against Bacillus subtilis; 16 µg/mL (≈ 27.6 µM) with Aspergillus niger; 16 µg/mL (≈ 27.6 µM) with Pseudomonas aeruginosa [2]; above 128 µg/mL with Candida albicans. Also, the MIC90 with Klebsiella pneumoniae [3] was found to be 64 µg/mL (≈ 110 µM); in the experiment with Candida parapsilosis it was 32 µg/mL (≈ 55.2 µM).

As for `CCCOc1ccc(C2NC(c3ccc(OCCC)cc3)C3C(=NO)C2C(c2ccc(OCCC)cc2)NC3c2ccc(OCCC)cc2)cc1` (stereo unspecified), the MIC90 with Cryptococcus neoformans is 32 µg/mL (≈ 46.2 µM); against Staphylococcus aureus, above 128 µg/mL; in the experiment on Bacillus subtilis, above 128 µg/mL; against Aspergillus niger, 32 µg/mL (≈ 46.2 µM); in the experiment with Pseudomonas aeruginosa [2], 64 µg/mL (≈ 92.5 µM); against Candida albicans, above 128 µg/mL. Moreover, the MIC90 with Klebsiella pneumoniae [3] is 64 µg/mL (≈ 92.5 µM); against Candida parapsilosis, above 128 µg/mL.

Regarding `CCOc1ccc(C2NC(c3ccc(OCC)cc3)C3C(=NO)C2C(c2ccc(OCC)cc2)NC3c2ccc(OCC)cc2)cc1` (stereo unspecified), the MIC90 was 64 µg/mL (≈ 101 µM) with Cryptococcus neoformans; above 128 µg/mL in the experiment on Staphylococcus aureus; above 128 µg/mL with Bacillus subtilis; 16 µg/mL (≈ 25.2 µM) against Aspergillus niger; 32 µg/mL (≈ 50.3 µM) in the experiment on Pseudomonas aeruginosa [2]; above 128 µg/mL in the experiment with Candida albicans. Besides, the results for the MIC90 in the experiment with Klebsiella pneumoniae [3] and against Candida parapsilosis were 32 µg/mL (≈ 50.3 µM) and above 128 µg/mL, respectively.

For `ON=C1C2C(c3ccc(Br)cc3)NC(c3ccc(Br)cc3)C1C(c1ccc(Br)cc1)NC2c1ccc(Br)cc1` (stereo unspecified), the MIC90 was above 128 µg/mL with Cryptococcus neoformans; above 128 µg/mL against Staphylococcus aureus; 64 µg/mL (≈ 82.6 µM) against Bacillus subtilis; above 128 µg/mL against Aspergillus niger; above 128 µg/mL in the experiment on Pseudomonas aeruginosa [2]; above 128 µg/mL against Candida albicans. In addition, the figures for the MIC90 against Klebsiella pneumoniae [3] and against Candida parapsilosis were 128 µg/mL (≈ 165 µM) and 32 µg/mL (≈ 41.3 µM), respectively.

As for `ON=C1C2C(c3ccc(F)cc3)NC(c3ccc(F)cc3)C1C(c1ccc(F)cc1)NC2c1ccc(F)cc1` (stereo unspecified), the MIC90 is 128 µg/mL (≈ 241 µM) with Cryptococcus neoformans; 16 µg/mL (≈ 30.1 µM) in the experiment on Staphylococcus aureus; 64 µg/mL (≈ 120 µM) in the experiment with Bacillus subtilis; 4 µg/mL (≈ 7.53 µM) in the experiment on Aspergillus niger; 32 µg/mL (≈ 60.2 µM) in the experiment on Pseudomonas aeruginosa [2]; 4 µg/mL (≈ 7.53 µM) in the experiment with Candida albicans. Further, the MIC90 against Klebsiella pneumoniae [3] is 64 µg/mL (≈ 120 µM); against Candida parapsilosis, above 128 µg/mL.

As to `CON=C1C2C(c3ccc(Br)cc3)NC(c3ccc(Br)cc3)C1C(c1ccc(Br)cc1)NC2c1ccc(Br)cc1` (stereo unspecified), the MIC90 is above 128 µg/mL in the experiment with Cryptococcus neoformans; above 128 µg/mL in the experiment with Staphylococcus aureus; 64 µg/mL (≈ 81.1 µM) in the experiment on Bacillus subtilis; above 128 µg/mL in the experiment on Aspergillus niger; above 128 µg/mL in the experiment on Pseudomonas aeruginosa [2]; above 128 µg/mL in the experiment with Candida albicans. In addition, the MIC90 is above 128 µg/mL in the experiment with Klebsiella pneumoniae [3] and 16 µg/mL (≈ 20.3 µM) against Candida parapsilosis.

In the case of `CCOc1ccc(C2NC(c3ccc(OCC)cc3)C3C(=NOC)C2C(c2ccc(OCC)cc2)NC3c2ccc(OCC)cc2)cc1` (stereo unspecified), the MIC90 against Cryptococcus neoformans is 16 µg/mL (≈ 24.6 µM); against Staphylococcus aureus it was above 128 µg/mL; against Bacillus subtilis, above 128 µg/mL; with Aspergillus niger, 8 µg/mL (≈ 12.3 µM); against Pseudomonas aeruginosa [2] it was 32 µg/mL (≈ 49.2 µM); with Candida albicans, above 128 µg/mL. The MIC90 against Klebsiella pneumoniae [3] amounted to 32 µg/mL (≈ 49.2 µM); with Candida parapsilosis, 128 µg/mL (≈ 197 µM).

Broadly, the MIC90 is an inhibitory concentration at the 90% level, which refers to growth in some studies and to a panel of isolates in others. A higher MIC90 goes with lower susceptibility.
